In ChEMBL document CHEMBL5712896, “Targeting EHMT2 reverses EGFR-TKI resistance in NSCLC by epigenetically regulating the PTEN/AKT signaling pathway” (2018):
Active and inactive are the calls of the source. The calls are words filed in the database; no cut-off is given here.

Key:
PC-9/ER [1] = assay: Antitumor activity against human PC-9/ER cells xenografted in SCID mouse assessed as inhibition of tumor growth at 12.5 mg/kg, ip daily for 3 weeks; assay type: functional, organism-based
Method in brief: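 Male SCID mice, 7–8 weeks old, injected s.c. in the right flank with 5 × 10^6 PC9/ER cells in PBS. At an average tumor volume of 50 mm3, randomized into groups of n = 6: saline, UNC0642 2.5 mg/kg bid i.p., Erlotinib 12.5 mg/kg/day i.p., or both. Tumor volume tracked and body weight recorded; tumors weighed after sacrifice at 3 weeks.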

PC-9/ER [2] = assay: Induction of apoptosis in human PC-9/ER cells assessed as late apoptotic cells at 1 uM for 48 hrs by annexin V/PI staining based flow cytometric analysis (reference value: 5.7%); assay type: functional
PC-9/ER [3] = assay: Induction of apoptosis in human PC-9/ER cells assessed as late apoptotic cells at 1 uM for 48 hrs by annexin V/PI staining based flow cytometric analysis relative to control; assay type: functional
Method in brief: (§1)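 PC9/ER cells given a PTEN expression vector or mock vector, then Erlotinib 1 μM for 48 h. Cells stained with Annexin V–FITC/PI (5 min, room temperature, dark) and analyzed by flow cytometry.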

PC-9 [4] = assay: Induction of apoptosis in human PC-9 cells assessed as necrotic cells at 0.1 uM for 48 hrs by annexin V/PI staining based flow cytometric analysis in presence of PTEN-siRNA relative to control; assay type: functional
Method in brief: (§2)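 PC9 cells given PTEN siRNA or scramble siRNA, then Erlotinib 0.1 μM for 48 h. Apoptosis by Annexin V–FITC/PI staining for 5 min at room temperature in the dark, read by flow cytometry.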

PC-9/ER [5] = assay: Induction of apoptosis in human PC-9/ER cells assessed as necrotic cells at 1 uM for 48 hrs by annexin V/PI staining based flow cytometric analysis in presence of PTEN vector relative to control; assay type: functional; method in brief: as §1
PC-9/ER [6] = assay: Induction of apoptosis in human PC-9/ER cells assessed as necrotic cells at 1 uM for 48 hrs by annexin V/PI staining based flow cytometric analysis relative to control; assay type: functional; method in brief: as §1
PC-9/ER [7] = assay: Induction of apoptosis in human PC-9/ER cells assessed as early apoptotic cells at 1 uM for 48 hrs by annexin V/PI staining based flow cytometric analysis (reference value: 0.9%); assay type: functional
PC-9/ER [8] = assay: Induction of apoptosis in human PC-9/ER cells assessed as viable cells at 1 uM for 48 hrs by annexin V/PI staining based flow cytometric analysis relative to control; assay type: functional; details: read-out: Activity; method in brief: as §1
PC-9/ER [9] = assay: Induction of apoptosis in human PC-9/ER cells assessed as necrotic cells at 1 uM for 48 hrs by annexin V/PI staining based flow cytometric analysis in presence of […] siRNA (reference value: 2.3%); assay type: functional
PC-9/ER [10] = assay: Induction of apoptosis in human PC-9/ER cells assessed as necrotic cells at 1 uM for 48 hrs by annexin V/PI staining based flow cytometric analysis in presence of scramble non-target siRNA (reference value: 2.3%); assay type: functional
PC-9/ER [11] = assay: Induction of apoptosis in human PC-9/ER cells assessed as early apoptotic cells at 1 uM for 48 hrs by annexin V/PI staining based flow cytometric analysis in presence of scramble non-target siRNA (reference value: 1.3%); assay type: functional
PC-9/ER [12] = assay: Induction of apoptosis in human PC-9/ER cells assessed as viable cells at 1 uM for 48 hrs by annexin V/PI staining based flow cytometric analysis in presence of PTEN vector relative to control; assay type: functional; details: read-out: Activity; method in brief: as §1
PC-9 [13] = assay: Induction of apoptosis in human PC-9 cells assessed as early apoptotic cells at 0.1 uM for 48 hrs by annexin V/PI staining based flow cytometric analysis in presence of PTEN-siRNA relative to control; assay type: functional; method in brief: as §2
PC-9/ER [14] = assay: Induction of apoptosis in human PC-9/ER cells assessed as early apoptotic cells at 1 uM for 48 hrs by annexin V/PI staining based flow cytometric analysis relative to control; assay type: functional; method in brief: as §1
PC-9/ER [15] = assay: Induction of apoptosis in human PC-9/ER cells assessed as late apoptotic cells at 1 uM for 48 hrs by annexin V/PI staining based flow cytometric analysis in presence of […] siRNA (reference value: 4.2%); assay type: functional
PC-9/ER [16] = assay: Antiproliferative activity against human PC-9/ER cells assessed as reduction in cell survival rate pretreated with UNC0638 followed by compound addition upto 1 uM incubated for 48 hrs by MTT assay; assay type: functional, cell-based
Method in brief: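 PC9/ER cells pretreated with UNC0638 (100 nM), DMSO as control, then given Erlotinib at a range of concentrations for 48 h. Viability by MTT: 4 h at 37 °C, formazan dissolved in DMSO, absorbance at 570 nm.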

PC-9 [17] = assay: Induction of apoptosis in human PC-9 cells assessed as early apoptotic cells at 0.1 uM for 48 hrs by annexin V/PI staining based flow cytometric analysis relative to control; assay type: functional; method in brief: as §2
PC-9/ER [18] = assay: Induction of apoptosis in human PC-9/ER cells assessed as early apoptotic cells at 1 uM for 48 hrs by annexin V/PI staining based flow cytometric analysis in presence of PTEN vector relative to control; assay type: functional; method in brief: as §1
PC-9 [19] = assay: Induction of apoptosis in human PC-9 cells assessed as late apoptotic cells at 0.1 uM for 48 hrs by annexin V/PI staining based flow cytometric analysis relative to control; assay type: functional; method in brief: as §2
PC-9/ER [20] = assay: Induction of apoptosis in human PC-9/ER cells assessed as viable cells at 1 uM for 48 hrs by annexin V/PI staining based flow cytometric analysis in presence of […] siRNA (reference value: 92.2%); assay type: functional; details: read-out: Activity
PC-9/ER [21] = assay: Induction of apoptosis in human PC-9/ER cells assessed as late apoptotic cells at 1 uM for 48 hrs by annexin V/PI staining based flow cytometric analysis in presence of scramble non-target siRNA (reference value: 4.2%); assay type: functional
PC-9 [22] = assay: Induction of apoptosis in human PC-9 cells assessed as viable cells at 0.1 uM for 48 hrs by annexin V/PI staining based flow cytometric analysis relative to control; assay type: functional; details: read-out: Activity; method in brief: as §2
PC-9/ER [23] = assay: Induction of apoptosis in human PC-9/ER cells assessed as viable cells at 1 uM for 48 hrs by annexin V/PI staining based flow cytometric analysis in presence of scramble non-target siRNA (reference value: 92.2%); assay type: functional; details: read-out: Activity
PC-9/ER [24] = assay: Induction of apoptosis in human PC-9/ER cells assessed as late apoptotic cells at 1 uM for 48 hrs by annexin V/PI staining based flow cytometric analysis in presence of PTEN vector relative to control; assay type: functional; method in brief: as §1
PC-9/ER [25] = assay: Induction of apoptosis in human PC-9/ER cells assessed as viable cells at 1 uM for 48 hrs by annexin V/PI staining based flow cytometric analysis (reference value: 91.4%); assay type: functional; details: read-out: Activity
PC-9 [26] = assay: Induction of apoptosis in human PC-9 cells assessed as viable cells at 0.1 uM for 48 hrs by annexin V/PI staining based flow cytometric analysis in presence of PTEN-siRNA relative to control; assay type: functional; details: read-out: Activity; method in brief: as §2
PC-9 [27] = assay: Induction of apoptosis in human PC-9 cells assessed as necrotic cells at 0.1 uM for 48 hrs by annexin V/PI staining based flow cytometric analysis relative to control; assay type: functional; method in brief: as §2
PC-9/ER [28] = assay: Induction of apoptosis in human PC-9/ER cells assessed as early apoptotic cells at 1 uM for 48 hrs by annexin V/PI staining based flow cytometric analysis in presence of […] siRNA (reference value: 1.3%); assay type: functional
PC-9/ER [29] = assay: Induction of apoptosis in human PC-9/ER cells assessed as necrotic cells at 1 uM for 48 hrs by annexin V/PI staining based flow cytometric analysis (reference value: 2.1%); assay type: functional
PC-9 [30] = assay: Induction of apoptosis in human PC-9 cells assessed as late apoptotic cells at 0.1 uM for 48 hrs by annexin V/PI staining based flow cytometric analysis in presence of PTEN-siRNA relative to control; assay type: functional; method in brief: as §2

C#Cc1cccc(Nc2ncnc3cc(OCCOC)c(OCCOC)cc23)c1 [ERLOTINIB]
Activity (PC-9/ER [1]): inactive
Activity (PC-9/ER [2]): 14.5%
Activity (PC-9/ER [3]): 6.4%
Activity (PC-9 [4]): 1.6%
Activity (PC-9/ER [5]): 1.5%
Activity (PC-9/ER [6]): 1.6%
Activity (PC-9/ER [7]): 2.8%
viability at 1 µM (PC-9/ER [8]): 87.1%
Activity (PC-9/ER [9]): 4.5%
Activity (PC-9/ER [10]): 6.2%
Activity (PC-9/ER [11]): 1.3%
viability at 1 µM (PC-9/ER [12]): 70.1%
Activity (PC-9 [13]): 15.3%
Activity (PC-9/ER [14]): 4.9%
Activity (PC-9/ER [15]): 17.5%
Activity (PC-9/ER [16]): Active
Activity (PC-9 [17]): 17.9%
Activity (PC-9/ER [18]): 22.7%
Activity (PC-9 [19]): 18.8%
viability at 1 µM (PC-9/ER [20]): 77.4%
Activity (PC-9/ER [21]): 9.8%
viability at 0.1 µM (PC-9 [22]): 58.2%
viability at 1 µM (PC-9/ER [23]): 82.7%
Activity (PC-9/ER [24]): 5.7%
viability at 1 µM (PC-9/ER [25]): 77.8%
viability at 0.1 µM (PC-9 [26]): 76.5%
Activity (PC-9 [27]): 5.1%
Activity (PC-9/ER [28]): 0.6%
Activity (PC-9/ER [29]): 4.9%
Activity (PC-9 [30]): 6.6%
